Active and inactive are the calls of the source. No cut-off for these calls is given here.
Legend:
L5178Y = assay: Cytotoxicity against mouse L5178Y cells assessed as cell growth inhibition at 10 ug/ml measured after 72 hrs by MTT assay; type: functional, cell-based
How it was run: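 L5178Y mouse lymphoma cells, MTT read-out relative to untreated controls, compounds at 10 μg/mL. Negative control: medium with 0.1% ethylene glycol monomethyl ether/DMSO; kahalalide F positive control. Three independent experiments, each in triplicate.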

[1] = tested on: Mycobacterium tuberculosis; assay: Antibacterial activity against Mycobacterium tuberculosis by CLSI protocol based broth microdilution method; type: functional
How it was run: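 Broth microdilution per CLSI guidelines. Serial 2-fold dilutions up to a highest tested concentration of 64 μg/mL, with DMSO diluted along with the compounds. Rifampicin served as positive control.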

Staphylococcus aureus [2] = assay: Antibacterial activity against Staphylococcus aureus ATCC 29213 by CLSI protocol based broth microdilution method; type: functional
How it was run: (§1)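 Serial 2-fold dilutions, DMSO diluted along with compounds; highest concentration tested 64 μg/mL. Moxifloxacin positive control for S. aureus, rifampicin for A. baumanii and P. aeruginosa.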

Staphylococcus aureus [3] = assay: Antibacterial activity against Staphylococcus aureus ATCC 700699 by CLSI protocol based broth microdilution method; type: functional; how it was run: as §1
Acinetobacter baumannii = assay: Antibacterial activity against Acinetobacter baumannii BAA 1605 by CLSI protocol based broth microdilution method; type: functional; how it was run: as §1
Pseudomonas aeruginosa = assay: Antibacterial activity against Pseudomonas aeruginosa 27853 by CLSI protocol based broth microdilution method; type: functional; how it was run: as §1

| Structure (SMILES) | Activity (L5178Y) | MIC [1] [µM] | MIC (Staphylococcus aureus [2]) [µM] | MIC (Staphylococcus aureus [3]) [µM] | MIC (Acinetobacter baumannii) [µM] | MIC (Pseudomonas aeruginosa) [µM] |
| --- | --- | --- | --- | --- | --- | --- |
| O=C1Nc2ccccc2[C@](O)(c2cccc(O)c2)[C@H]1O | inactive | > 100 | > 100 | > 100 | > 100 | > 100 |
| CC(=O)c1cc(C)c(O)c(CC2=C(O)C(CC(=O)O)OC2=O)c1O (racemic) | inactive | > 100 | > 100 | > 100 | > 100 | > 100 |
